# Experimental data as given in ChEMBL document CHEMBL4251662, “Alkyl indole-based cannabinoid type 2 receptor tools: Exploration of linker and fluorophore attachment” (Eur J Med Chem, 2018).
# Calls of active or inactive are those of the source. The rule behind the calls is not given here.
# Tests used:
# [1] = target: Interleukin-17A (Homo sapiens) (UniProt Q16552); experiment: Inhibition of IL-17 (unknown origin) assessed as disruption of IL-17 protein-protein interaction
# [2] = target: Potassium voltage-gated channel subfamily KQT member 2 (Homo sapiens) (UniProt O43526); experiment: Agonist activity at KCNQ2 (unknown origin)
# Sequence of Potassium voltage-gated channel subfamily KQT member 2 (Homo sapiens) (O43526 whole entry): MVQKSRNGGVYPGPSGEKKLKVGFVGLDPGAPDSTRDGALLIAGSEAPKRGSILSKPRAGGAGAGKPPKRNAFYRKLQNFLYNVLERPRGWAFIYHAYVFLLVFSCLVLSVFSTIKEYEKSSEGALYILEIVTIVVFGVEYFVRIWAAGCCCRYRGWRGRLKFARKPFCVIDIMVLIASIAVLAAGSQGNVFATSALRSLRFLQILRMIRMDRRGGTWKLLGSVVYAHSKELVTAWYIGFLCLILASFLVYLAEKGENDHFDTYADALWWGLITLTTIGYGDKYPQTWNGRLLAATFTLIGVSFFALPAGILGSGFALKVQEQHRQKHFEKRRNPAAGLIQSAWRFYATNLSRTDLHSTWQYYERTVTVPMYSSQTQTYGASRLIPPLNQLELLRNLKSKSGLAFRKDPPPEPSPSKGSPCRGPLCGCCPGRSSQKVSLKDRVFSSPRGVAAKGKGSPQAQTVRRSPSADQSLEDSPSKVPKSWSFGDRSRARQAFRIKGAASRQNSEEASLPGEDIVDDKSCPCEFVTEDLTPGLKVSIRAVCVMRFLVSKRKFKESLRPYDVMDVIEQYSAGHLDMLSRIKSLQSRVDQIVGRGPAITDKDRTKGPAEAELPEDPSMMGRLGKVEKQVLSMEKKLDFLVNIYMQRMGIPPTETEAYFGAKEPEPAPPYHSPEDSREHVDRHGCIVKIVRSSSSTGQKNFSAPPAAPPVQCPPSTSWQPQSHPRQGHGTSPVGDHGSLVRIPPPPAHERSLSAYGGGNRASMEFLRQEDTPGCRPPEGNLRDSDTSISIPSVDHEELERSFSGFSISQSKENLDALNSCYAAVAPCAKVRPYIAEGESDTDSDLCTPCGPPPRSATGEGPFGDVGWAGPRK
# HEK293 [3] = experiment: Effect on forskolin-stimulated cAMP level in HEK293 cells at 10 uM by BRET assay relative to control; assay type: ADME, cell-based; settings: human, hek293, 10 µM
# Method in brief: (§1)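 Wild-type HEK293 cells lacking transfected receptor, tested at 10 µM and 1 µM. Forskolin-stimulated cAMP measured by BRET as a check that responses are receptor-mediated.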
# [4] = target: T1, Nicotinamide N-methyltransferase (Homo sapiens) (UniProt P40261); experiment: Inhibition of NNMT (unknown origin)
# T1 sequence (whole entry): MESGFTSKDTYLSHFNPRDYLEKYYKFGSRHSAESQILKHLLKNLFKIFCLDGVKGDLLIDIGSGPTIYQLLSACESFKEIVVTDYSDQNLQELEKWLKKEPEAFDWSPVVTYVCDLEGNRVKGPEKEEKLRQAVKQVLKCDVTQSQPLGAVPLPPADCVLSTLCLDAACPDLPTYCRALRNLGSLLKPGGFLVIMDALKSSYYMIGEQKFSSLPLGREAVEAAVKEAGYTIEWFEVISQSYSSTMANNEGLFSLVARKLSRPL
# Cannabinoid receptor 2 [5] = target: T2, Cannabinoid receptor 2 (Homo sapiens, UniProt P34972); experiment: Activity at N-terminal HA-tagged human CB2 receptor expressed in HEK293 cells transfected with YFP-Epac-RLuc assessed as effect on forskolin-stimulated cAMP level by BRET assay relative to control; assay type: functional, cell-based
# T2 sequence (P34972 whole entry): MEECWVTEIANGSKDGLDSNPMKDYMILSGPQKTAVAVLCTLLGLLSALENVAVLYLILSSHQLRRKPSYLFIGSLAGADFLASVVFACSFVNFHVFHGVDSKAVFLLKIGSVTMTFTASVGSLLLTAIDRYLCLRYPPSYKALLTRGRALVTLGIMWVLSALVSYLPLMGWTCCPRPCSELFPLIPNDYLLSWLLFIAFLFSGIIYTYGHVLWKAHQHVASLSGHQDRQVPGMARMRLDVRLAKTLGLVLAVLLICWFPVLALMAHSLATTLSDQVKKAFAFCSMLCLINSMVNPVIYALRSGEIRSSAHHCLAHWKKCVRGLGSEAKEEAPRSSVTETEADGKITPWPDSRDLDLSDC
# Method in brief: (§2)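 BRET cAMP biosensor read-out in HEK293 cells expressing HA-tagged human CB1 or CB2, with forskolin stimulation (5 µM). Concentration-response curves; area-under-curve values normalised to forskolin alone = 100% and basal = 0%. EC50 taken for agonists and IC50 for inverse agonists. Mean of at least three independent experiments, each point in duplicate.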
# Cannabinoid receptor 1 [6] = target: T3, Cannabinoid receptor 1 (Homo sapiens, UniProt P21554); experiment: Activity at N-terminal HA-tagged human CB1 receptor expressed in HEK293 cells transfected with YFP-Epac-RLuc assessed as effect on forskolin-stimulated cAMP level by BRET assay relative to control; assay type: functional, cell-based; method in brief: as §2
# T3 sequence (P21554 whole entry): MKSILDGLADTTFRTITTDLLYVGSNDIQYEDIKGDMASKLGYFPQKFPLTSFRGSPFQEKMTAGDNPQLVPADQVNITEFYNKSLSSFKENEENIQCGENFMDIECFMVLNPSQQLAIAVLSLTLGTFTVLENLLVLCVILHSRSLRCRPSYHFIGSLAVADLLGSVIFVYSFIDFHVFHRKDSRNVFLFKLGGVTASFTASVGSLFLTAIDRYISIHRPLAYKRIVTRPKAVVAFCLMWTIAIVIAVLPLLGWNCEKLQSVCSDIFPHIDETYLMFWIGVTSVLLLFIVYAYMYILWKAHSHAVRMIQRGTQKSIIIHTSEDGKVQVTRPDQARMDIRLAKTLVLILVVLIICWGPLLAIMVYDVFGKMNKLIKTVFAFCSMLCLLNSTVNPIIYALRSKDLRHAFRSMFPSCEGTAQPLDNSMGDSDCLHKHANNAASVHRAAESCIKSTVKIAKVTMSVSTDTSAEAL
# Leishmania donovani = experiment: Growth inhibition of Leishmania donovani; assay type: functional, organism-based
# Cannabinoid receptor 1 [7] = target: T3, Cannabinoid receptor 1; experiment: Activity at N-terminal HA-tagged human CB1 receptor expressed in HEK293 cells transfected with YFP-Epac-RLuc assessed as effect on forskolin-stimulated cAMP level by BRET assay; assay type: functional, cell-based; method in brief: as §2
# Cannabinoid receptor 1 [8] = target: T3, Cannabinoid receptor 1; experiment: Displacement of [3H]CP55,940 from N-terminal HA-tagged human CB1 receptor expressed in HEK293 cell membranes after 1 hr by microbeta scintillation counting method; settings: read-out: Ki
# Cannabinoid receptor 2 [9] = target: T2, Cannabinoid receptor 2; experiment: Displacement of [3H]CP55,940 from N-terminal HA-tagged human CB2 receptor expressed in HEK293 cell membranes after 1 hr by microbeta scintillation counting method; settings: read-out: Ki
# [10] = target: T4, Free fatty acid receptor 4 (Homo sapiens) (UniProt Q5NUL3); experiment: Agonist activity at GPR120 (unknown origin); assay type: functional
# T4 sequence (whole entry): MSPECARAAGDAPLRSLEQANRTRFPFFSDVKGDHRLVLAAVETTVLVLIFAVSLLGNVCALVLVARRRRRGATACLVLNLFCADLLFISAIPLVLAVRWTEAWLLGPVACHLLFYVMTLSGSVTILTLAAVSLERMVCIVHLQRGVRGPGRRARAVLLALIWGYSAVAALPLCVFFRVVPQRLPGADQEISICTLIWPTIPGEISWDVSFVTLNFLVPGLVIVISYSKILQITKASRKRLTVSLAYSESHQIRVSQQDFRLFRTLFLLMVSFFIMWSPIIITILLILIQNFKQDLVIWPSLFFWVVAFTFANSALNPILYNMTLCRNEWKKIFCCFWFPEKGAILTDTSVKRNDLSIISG
# HEK293 [11] = experiment: Effect on forskolin-stimulated cAMP level in HEK293 cells at 1 uM by BRET assay relative to control; assay type: ADME, cell-based; settings: human, hek293, 1 µM; method in brief: as §1
# [12] = target: T5, Potassium voltage-gated channel subfamily KQT member 3 (Homo sapiens) (UniProt O43525); experiment: Agonist activity at KCNQ3 (unknown origin)
# T5 sequence (whole entry): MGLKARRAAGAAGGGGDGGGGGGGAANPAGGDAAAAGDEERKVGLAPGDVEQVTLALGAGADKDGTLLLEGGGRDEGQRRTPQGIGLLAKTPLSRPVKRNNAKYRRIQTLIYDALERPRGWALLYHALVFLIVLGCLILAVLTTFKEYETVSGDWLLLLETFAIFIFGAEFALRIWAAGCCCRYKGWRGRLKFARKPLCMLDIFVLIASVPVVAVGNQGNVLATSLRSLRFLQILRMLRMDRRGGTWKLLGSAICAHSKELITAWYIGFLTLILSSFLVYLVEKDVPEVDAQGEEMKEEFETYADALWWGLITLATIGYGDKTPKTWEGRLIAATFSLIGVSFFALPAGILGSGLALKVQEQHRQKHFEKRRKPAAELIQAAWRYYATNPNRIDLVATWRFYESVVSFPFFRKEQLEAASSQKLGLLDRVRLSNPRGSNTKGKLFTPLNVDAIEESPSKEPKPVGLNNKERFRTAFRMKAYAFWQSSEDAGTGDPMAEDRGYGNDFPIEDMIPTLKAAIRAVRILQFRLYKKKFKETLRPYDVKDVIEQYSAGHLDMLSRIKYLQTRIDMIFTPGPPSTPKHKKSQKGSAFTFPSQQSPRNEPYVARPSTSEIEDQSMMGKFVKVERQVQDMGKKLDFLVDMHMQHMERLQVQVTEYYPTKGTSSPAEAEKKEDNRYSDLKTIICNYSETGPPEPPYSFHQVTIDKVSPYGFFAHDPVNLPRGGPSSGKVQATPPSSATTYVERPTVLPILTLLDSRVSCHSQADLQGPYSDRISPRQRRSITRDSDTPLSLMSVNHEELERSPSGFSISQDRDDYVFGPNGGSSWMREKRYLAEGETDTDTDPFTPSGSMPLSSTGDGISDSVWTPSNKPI
# Cannabinoid receptor 1 [13] = target: T3, Cannabinoid receptor 1; experiment: Displacement of [3H]CP55,940 from N-terminal HA-tagged human CB1 receptor expressed in HEK293 cell membranes at 10 uM after 1 hr by microbeta scintillation counting method relative to control
# Method in brief: (§3)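 Single-point competition screen against [3H]CP55,940 in HEK293 cells over-expressing 3HA-tagged hCB2 or hCB1. Compounds giving more than 50% displacement went on to full concentration-response curves.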
# [14] = target: Proprotein convertase subtilisin/kexin type 9 (Homo sapiens) (UniProt Q8NBP7); experiment: Inhibition of PCSK9 (unknown origin)
# Sequence of Proprotein convertase subtilisin/kexin type 9 (Homo sapiens) (Q8NBP7 31-152 limits assumed): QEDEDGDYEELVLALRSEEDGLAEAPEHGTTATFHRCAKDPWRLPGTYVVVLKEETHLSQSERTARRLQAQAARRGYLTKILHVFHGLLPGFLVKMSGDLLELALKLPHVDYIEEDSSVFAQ
# Sequence of Proprotein convertase subtilisin/kexin type 9 (Homo sapiens) (Q8NBP7 153-692 limits assumed): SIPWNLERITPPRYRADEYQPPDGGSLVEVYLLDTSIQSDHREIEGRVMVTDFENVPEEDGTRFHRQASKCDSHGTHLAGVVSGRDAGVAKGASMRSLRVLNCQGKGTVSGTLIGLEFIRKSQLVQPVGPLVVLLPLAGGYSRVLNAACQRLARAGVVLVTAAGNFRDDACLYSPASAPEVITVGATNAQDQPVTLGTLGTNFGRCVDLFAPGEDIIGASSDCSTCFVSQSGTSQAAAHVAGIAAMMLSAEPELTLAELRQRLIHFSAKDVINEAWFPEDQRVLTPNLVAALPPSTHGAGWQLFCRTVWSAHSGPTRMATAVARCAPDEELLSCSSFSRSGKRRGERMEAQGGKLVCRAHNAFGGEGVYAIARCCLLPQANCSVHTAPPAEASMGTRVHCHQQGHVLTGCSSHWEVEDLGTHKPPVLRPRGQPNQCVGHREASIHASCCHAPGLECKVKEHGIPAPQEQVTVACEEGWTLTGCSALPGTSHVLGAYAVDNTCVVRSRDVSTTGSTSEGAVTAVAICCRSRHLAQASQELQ
# Cannabinoid receptor 2 [15] = target: T2, Cannabinoid receptor 2; experiment: Displacement of [3H]CP55,940 from N-terminal HA-tagged human CB2 receptor expressed in HEK293 cell membranes at 10 uM after 1 hr by microbeta scintillation counting method relative to control; method in brief: as §3
# Cannabinoid receptor 2 [16] = target: T2, Cannabinoid receptor 2; experiment: Activity at N-terminal HA-tagged human CB2 receptor expressed in HEK293 cells transfected with YFP-Epac-RLuc assessed as effect on forskolin-stimulated cAMP level by BRET assay; assay type: functional, cell-based; method in brief: as §2
# Cannabinoid receptor 2 [17] = target: T2, Cannabinoid receptor 2; experiment: Inverse agonist activity at N-terminal HA-tagged human CB2 receptor expressed in HEK293 cells transfected with YFP-Epac-RLuc assessed as increase in forskolin-stimulated cAMP level by BRET assay relative to control; assay type: functional, cell-based; method in brief: as §2
# Cannabinoid receptor 2 [18] = target: T2, Cannabinoid receptor 2; experiment: Inverse agonist activity at N-terminal HA-tagged human CB2 receptor expressed in HEK293 cells transfected with YFP-Epac-RLuc assessed as increase in forskolin-stimulated cAMP level by BRET assay; assay type: functional, cell-based; method in brief: as §2
# Cannabinoid receptor 1 [19] = target: T3, Cannabinoid receptor 1; experiment: Agonist activity at N-terminal HA-tagged human CB1 receptor expressed in HEK293 cells transfected with YFP-Epac-RLuc assessed as decrease in forskolin-stimulated cAMP level at 10 uM by BRET assay; assay type: functional, cell-based
# Method in brief: (§4)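 Single-concentration screen at 10 µM in CB receptor-expressing HEK293 cells, run with and without CP55,940 as reference agonist. Forskolin-stimulated cAMP read by BRET biosensor. A fall in cAMP is scored as agonism and a rise as inverse agonism.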
# Cannabinoid receptor 2 [20] = target: T2, Cannabinoid receptor 2; experiment: Inverse agonist activity at N-terminal HA-tagged human CB2 receptor expressed in HEK293 cells transfected with YFP-Epac-RLuc assessed as increase in forskolin-stimulated cAMP level at 10 uM by BRET assay; assay type: functional, cell-based
# Cannabinoid receptor 1 [21] = target: T3, Cannabinoid receptor 1; experiment: Agonist activity at N-terminal HA-tagged human CB1 receptor expressed in HEK293 cells transfected with YFP-Epac-RLuc assessed as decrease in forskolin-stimulated cAMP level by BRET assay relative to control; assay type: functional, cell-based; method in brief: as §2
# Cannabinoid receptor 1 [22] = target: T3, Cannabinoid receptor 1; experiment: Agonist activity at N-terminal HA-tagged human CB1 receptor expressed in HEK293 cells transfected with YFP-Epac-RLuc assessed as decrease in forskolin-stimulated cAMP level by BRET assay; assay type: functional, cell-based; method in brief: as §2
# Cannabinoid receptor 2 [23] = target: T2, Cannabinoid receptor 2; experiment: Agonist activity at N-terminal HA-tagged human CB2 receptor expressed in HEK293 cells transfected with YFP-Epac-RLuc assessed as decrease in forskolin-stimulated cAMP level by BRET assay; assay type: functional, cell-based; method in brief: as §2
# Cannabinoid receptor 2 [24] = target: T2, Cannabinoid receptor 2; experiment: Agonist activity at N-terminal HA-tagged human CB2 receptor expressed in HEK293 cells transfected with YFP-Epac-RLuc assessed as decrease in forskolin-stimulated cAMP level by BRET assay relative to control; assay type: functional, cell-based; method in brief: as §2
# Cannabinoid receptor 2 [25] = target: T2, Cannabinoid receptor 2; experiment: Agonist activity at N-terminal HA-tagged human CB2 receptor expressed in HEK293 cells transfected with YFP-Epac-RLuc assessed as decrease in forskolin-stimulated cAMP level at 10 uM by BRET assay; assay type: functional, cell-based; method in brief: as §4
# Sequence of Interleukin-17A (Homo sapiens) (Q16552 whole entry): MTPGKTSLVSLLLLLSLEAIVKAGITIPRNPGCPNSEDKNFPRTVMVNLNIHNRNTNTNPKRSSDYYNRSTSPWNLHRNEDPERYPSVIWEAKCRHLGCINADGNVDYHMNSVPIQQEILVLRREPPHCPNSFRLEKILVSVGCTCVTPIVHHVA
SMILES,inhibition [1],Activity [2],Activity (HEK293 [3]) [%],inhibition [4],Emax (Cannabinoid receptor 1 [6]),growth inhibition (GI) (Leishmania donovani),Activity (Cannabinoid receptor 1 [7]),Ki (Cannabinoid receptor 1 [8]) [nM],Ki (Cannabinoid receptor 2 [9]) [nM],Activity [10],Activity (HEK293 [11]) [%],Activity [12],inhibition (Cannabinoid receptor 1 [13]) [%],inhibition [14],inhibition (Cannabinoid receptor 2 [15]) [%],Emax (Cannabinoid receptor 2 [17]) [%],IC50 (Cannabinoid receptor 2 [18]) [nM],Activity (Cannabinoid receptor 1 [19]),Activity (Cannabinoid receptor 2 [20]),Emax (Cannabinoid receptor 1 [21]) [%],also measured
CCCOc1ccc2c(c1)c(C(=O)c1ccc(OC)cc1)cn2CC1CCOCC1,inactive,inactive,127.6,inactive,inactive,inactive,inactive,4530,1350,inactive,95,inactive,> 50,inactive,> 50,–,–,–,–,–,Emax (Cannabinoid receptor 2 [5]): inactive; Activity (Cannabinoid receptor 2 [16]): inactive
COc1ccc(C(=O)c2cn(CC3CCOCC3)c3c(O)cccc23)cc1,inactive,inactive,135.3,inactive,–,inactive,–,3580,53.9,inactive,104.3,inactive,> 50,inactive,> 50,190,272,Active,Active,64.3,EC50 (Cannabinoid receptor 1 [22]): 632 nM
COc1ccc(C(=O)c2cn(CC3CCOCC3)c3ccc(O)cc23)cc1,inactive,inactive,109.6,inactive,–,inactive,–,1410,120,inactive,105.5,inactive,> 50,inactive,> 50,–,–,Active,–,62.2,EC50 (Cannabinoid receptor 2 [23]): 4.4 nM; EC50 (Cannabinoid receptor 1 [22]): 62.9 nM; Emax (Cannabinoid receptor 2 [24]): 65.7%; Activity (Cannabinoid receptor 2 [25]): Active
Cc1ccc(Cn2nc(C(=O)N[C@@H]3C(C)(C)[C@@H]4CC[C@@]3(C)C4)cc2-c2ccc(Cl)c(C)c2)cc1,–,–,94.5,–,inactive,–,inactive,–,–,–,99.8,–,–,–,–,212,–,–,–,–,–
CCCOc1cccc2c(C(=O)c3ccc(OC)cc3)cn(CC3CCOCC3)c12,–,–,133.9,–,inactive,–,inactive,505,5.7,–,105.4,–,> 50,–,> 50,263,30.6,–,Active,–,–
